# In the library only some 3.5% were active in any assay of this set; here they are far more common.
# MrgX1 antagonist: blocks BAM8-22 activation of human MrgX1 receptor. B-score at 10 µM. hit rate 1.3% among 310,000. MRGX1-HEK293 calcium flux, Fluo-4, BAM8-22 antagonism; active compounds read low;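 active = calcium-response B-score plate-corrected more than 3 library SD below zero, starting fluorescence within 5 deviations, no agonist response on first addition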;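 also: peak minus trough fluorescence over baseline after final BAM8-22 challenge near maximal dose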
# Target sequence (Q96LB2 whole entry, looked up): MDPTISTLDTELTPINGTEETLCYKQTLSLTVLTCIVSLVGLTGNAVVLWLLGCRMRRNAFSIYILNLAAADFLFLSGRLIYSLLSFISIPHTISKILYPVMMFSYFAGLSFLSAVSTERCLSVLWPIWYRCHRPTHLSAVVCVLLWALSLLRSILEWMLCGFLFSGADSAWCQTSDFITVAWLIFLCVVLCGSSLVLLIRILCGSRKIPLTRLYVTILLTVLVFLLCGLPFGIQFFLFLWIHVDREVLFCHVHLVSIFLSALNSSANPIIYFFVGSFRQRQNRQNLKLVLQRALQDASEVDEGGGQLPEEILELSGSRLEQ
# MrgX1 allo act: human MrgX1 positive allosteric modulation, primary screen; hit rate 0.63% among 310,000; MrgX1-HEK293, Fluo-4 calcium flux, FDSS; active compounds read high; AID 588675; Q96LB2; B-score at 10 µM;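 active = plate-corrected calcium response at least 3 library SD above typical, normal starting fluorescence, not activating the receptor alone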;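 also: compound read alongside a low EC10 to EC30 dose of BAM8-22 agonist; peak minus trough fluorescence over baseline measured at the second addition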
# RGS4 inh: human RGS4 inhibition | HEK293 M3R/RGS4 inducible, Fluo-4 calcium flux; active compounds read high; triggered by carbachol at its EC20 | B-score at 10 µM | hit rate 0.45% among 310,000;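 active = B-score, a plate-corrected calcium signal, over three deviations above library mean, with baseline fluorescence within five deviations of library mean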;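 also: RGS4 expression induced by doxycycline in cells with stable M3 receptor; B-score is computed from the integrated fluorescence ratio over baseline after carbachol; higher B-score means a larger calcium signal and so more RGS4 inhibition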
# Target sequence (P49798 whole entry, looked up): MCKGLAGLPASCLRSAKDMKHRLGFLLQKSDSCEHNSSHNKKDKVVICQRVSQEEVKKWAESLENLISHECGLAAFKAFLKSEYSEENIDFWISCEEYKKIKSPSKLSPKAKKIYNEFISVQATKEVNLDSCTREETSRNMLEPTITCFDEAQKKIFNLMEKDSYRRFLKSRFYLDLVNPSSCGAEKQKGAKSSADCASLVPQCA
# MrgX1 ag: activates human MrgX1 receptor signaling; B-score at 10 µM; hit rate 0.44% among 310,000; Q96LB2; MrgX1-HEK293 cells, Fluo-4 calcium fluorescence, agonist mode; active compounds read high;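 active = calcium response B-score plate-corrected fluorescence ratio at least 3 library SD, with starting fluorescence B-score inside 5 SD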
#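 Assay system: stable human MrgX1 HEK293 cell line. Quantity: 15,000 cells per well. Schedule: cells plated overnight, dye loaded 0.5 h 37 °C, 0.5 h room temperature. Detection: Fluo-4 NW calcium-flux fluorescence, kinetic read. Read-out basis: peak-minus-minimum fluorescence over baseline, converted to B scores. Control set: positive and negative control wells on each plate.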
# RGS4 act: RGS4 potentiation or activation; HEK293 M3R/inducible RGS4, carbachol calcium flux Fluo4; active compounds read low; B-score at 10 µM; hit rate 0.92% among 310,000;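 active = B-score of the integrated calcium signal more than 4 SD below the library mean, with starting fluorescence not abnormally high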;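 also: negative B-score means reduced calcium response which marks RGS4 activation or potentiation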
#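 Test system: HEK293 cells with stable M3R and inducible RGS4; also added: carbachol at ECmax as muscarinic agonist stimulus; schedule: dye loading 30 min 37 °C, buffer rest 30 min RT; technique: kinetic calcium fluorescence imaging with Fluo4-AM dye, 2 µM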
# RGS4 inh valid: validation of RGS4 inhibitors; shares compounds with RGS4 inh; HEK293 M3R/RGS4, carbachol calcium Fluo-4 fluorescence; carbachol added at its EC20; 0 = buffer wells, 100 = carbachol control; calcium response, % at 10 µM; hit rate 65% among 1,700; AID 492999;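 active = duplicate-averaged calcium response above the buffer-only control mean plus 5 SD of those controls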;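 also: integrated fluorescence ratio F max minus min over baseline F0; higher response in RGS4-induced cells means RGS4 inhibition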
# M3R Ca ctr: checks RGS4 inhibitor effects in non-induced HEK293 M3R cells; activity (percent), % at 10 µM; AID 493000; hit rate 20% among 1,900; carbachol calcium Fluo-4; submaximal (EC20) carbachol stimulus; buffer wells 0%, carbachol control wells 100%; shares compounds with RGS4 inh; call rule not given here;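 also: RGS4 induction absent so cells express M3R without RGS4; higher means more calcium signal and flags a non-specific hit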
# RGS4 inh ctr2: signal in non-induced cells without carbachol, RGS4 inhibitor counter-screen; shares compounds with RGS4 inh; HEK293 M3R/RGS4 non-induced, Fluo-4 calcium, no carbachol; normalised: buffer wells 0%, carbachol wells 100%; calcium response (agonist-mode artifact), % at 10 µM; hit rate 22% among 1,900; AID 493001;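 active = duplicate-averaged calcium rise in uninduced cells above buffer wells' mean plus 5 SD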
# MrgX1 ag reconf: human MrgX1 agonism, re-confirmation screen | AID 602412 | activation, % at 10 µM | shares compounds with MrgX1 ag | MrgX1-HEK293, Fluo-4 calcium fluorescence, FDSS | hit rate 78% among 600;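 active = calcium signal rise, corrected for plate position, at least 3 library SD high, with starting brightness within 5 such deviations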
# MrgX1 allo conf: reconfirmed allosteric activator of human MrgX1 receptor; shares compounds with MrgX1 allo act; MrgX1-HEK293, Fluo-4 calcium fluorescence, FDSS; activation (ratio percentage), % at 10 µM; hit rate 13% among 1,200;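 active = ratio at least 3 SD above the weak peptide control, stable starting fluorescence, no direct agonism earlier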;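 also: compound followed by low BAM8-22 agonist challenge near EC20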
# HEK293 Ca flux: counter-screen for MrgX1 antagonists: effect in parental HEK293 cells | fluorescence ratio F(max-min)/F0 at 10 µM | shares compounds with MrgX1 antagonist | hit rate 2% among 4,000 | AID 624111 | Fluo-4 calcium fluorescence, FDSS;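 active = duplicate-averaged calcium fluorescence ratio at least three times the standard deviation of buffer wells, a nonspecific response in parental cells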
# HEK293 Ca counter: MrgX1 allosteric activator counter-screen hit in parental HEK293 cells; fluorescence ratio F(max-min)/F0 at 10 µM; parental HEK293 calcium flux, Fluo-4 fluorescence ratio; active compounds read high; hit rate 0.4% among 4,000; shares compounds with MrgX1 antagonist;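 active = calcium fluorescence ratio, averaged over duplicates, at least 3 SD of the buffer-well ratio, meaning a nonspecific response in receptor-free cells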;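 also: untransfected parental HEK293 lacking MrgX1 used as counterscreen for MrgX1 allosteric activators; fluorescence change taken during the second addition on a kinetic imager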
# HEK293 Ca cntr2: activity in parental HEK293 cells lacking MrgX1 receptor | shares compounds with MrgX1 antagonist | Fluo-4 calcium fluorescence (FDSS); active compounds read high | fluorescence ratio F(max-min)/F0 at 10 µM | hit rate 8.7% among 4,000 | AID 624115;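 active = calcium fluorescence ratio at least three times the spread of buffer wells, meaning a non-specific response in parental cells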
# Starred values were filed as active, the others as inactive; i = inactive; nt = not tested or not shown.
SMILES,MrgX1 antagonist,MrgX1 allo act,RGS4 inh,MrgX1 ag,RGS4 act,RGS4 inh valid,M3R Ca ctr,RGS4 inh ctr2,others
CCOC(=O)c1c(NC(=O)CC2SC(N)=NC2=O)sc2c1CCC(C)C2 (stereo not given),i,i,i,i,i,nt,nt,nt,
Cc1cc(NC(=O)C(C)SCC(=O)Nc2cc(C(F)(F)F)ccc2N2CCCCC2)no1 (stereo not given),i,i,i,i,i,nt,nt,nt,
CCCCCN=C(N)N/N=C/c1c[nH]c2ccc(OC)cc12,i,i,i,74.8*,i,nt,nt,nt,MrgX1 ag reconf=487.7%*;HEK293 Ca flux=i;HEK293 Ca counter=i;HEK293 Ca cntr2=137*
O=C(O)C1=C[C@H](c2ccc(F)cc2)C[C@H](OCCCCO)O1,i,i,i,i,i,nt,nt,nt,
CC(=O)C1=C(C)OC(N)=C(C#N)C1c1cc2cccc(C)c2nc1Cl (stereo not given),i,i,6.84*,i,i,21.5%*,33.5%*,i,
Cc1ccccc1-n1sc2cc(F)ccc2c1=O,i,i,nt,40.3*,nt,nt,nt,nt,MrgX1 ag reconf=302.8%*;HEK293 Ca flux=i;HEK293 Ca counter=i;HEK293 Ca cntr2=66.4*
O=C(c1ccccc1)N1CCN(C(=O)c2nn3c(C(F)(F)F)cc(-c4ccccc4)nc3c2Br)CC1,i,i,i,i,i,nt,nt,nt,
O=c1c2cc(Cl)ccc2nc(-c2ccccc2)n1O,i,i,i,i,i,nt,nt,nt,
Cc1ccc(NC(=O)CNC(=O)Cn2cnc3sc(C)c(C)c3c2=O)cc1F,i,i,6.92*,i,i,19.0%*,47.5%*,i,
COc1cc(/C=N/N2CCN(Cc3ccc(C)cc3)CC2)cc(OC)c1O,i,i,i,i,i,nt,nt,nt,
c1csc(C2C3=C(Nc4ncnn42)c2ccccc2OC3)c1 (stereo not given),i,i,i,31.3*,i,nt,nt,nt,MrgX1 ag reconf=121.6%*;HEK293 Ca flux=i;HEK293 Ca counter=i;HEK293 Ca cntr2=i
CC1(C)CC(=O)c2c(-c3cccnc3)n[nH]c2C1,i,i,i,29.3*,i,nt,nt,nt,MrgX1 ag reconf=i;HEK293 Ca flux=i;HEK293 Ca counter=i;HEK293 Ca cntr2=i
CCOc1ccc2nc(SCC(=O)NCc3ccc(S(N)(=O)=O)cc3)[nH]c2c1,i,i,i,i,i,nt,nt,nt,
FC(F)(F)c1cccc(CNC(=S)Nc2ccccc2)c1,i,i,i,i,i,nt,nt,nt,
Cc1ccccc1CC1(CO)CCCN(Cc2cn[nH]c2-c2ccccc2)C1 (stereo not given),i,i,i,i,i,nt,nt,nt,
Cc1cccc(N(CC(=O)NC2CCCCC2)C(=O)c2csnn2)c1,i,i,i,i,i,nt,nt,nt,
O=c1c2cc(Br)ccc2nc(-c2cccc(C(F)(F)F)c2)n1O,i,i,i,119*,i,nt,nt,nt,MrgX1 ag reconf=619.8%*;HEK293 Ca flux=i;HEK293 Ca counter=i;HEK293 Ca cntr2=144*
CCn1c(=O)cc(C(=O)OC)sc1=Nc1ccc(F)c(F)c1,i,i,12.6*,i,i,56.0%*,79.5%*,i,
Cc1ccc(NC(=S)N(Cc2ccco2)C2CCN(C(C)C)CC2)cc1,i,i,i,i,i,nt,nt,nt,
CCOC(=O)C(CC(=O)O)=C(c1ccccc1)c1ccccc1,i,i,i,i,i,nt,nt,nt,
Cc1ccc(CNC(=O)C(c2ccccc2)c2ccccc2)cc1,i,i,i,i,i,nt,nt,nt,
O=C(Nc1ccccc1)N1CCC(c2ccccc2)C1 (stereo not given),i,i,i,i,i,nt,nt,nt,
COc1cc(/C=C2\SC(=Nc3ccccc3)NC2=O)cc(Cl)c1O,i,i,i,83.6*,i,nt,nt,nt,MrgX1 ag reconf=i;HEK293 Ca flux=0.388*;HEK293 Ca counter=i;HEK293 Ca cntr2=139*
CCCCn1c(N)c(N(CC(C)C)C(=O)C2CCCO2)c(=O)[nH]c1=O (stereo not given),i,i,i,i,i,nt,nt,nt,
Cc1[nH][nH]c(=O)c1C(c1ccc(-c2ccc(F)cc2)o1)c1c(C)[nH][nH]c1=O,i,i,i,40.4*,i,nt,nt,nt,MrgX1 ag reconf=216.4%*;HEK293 Ca flux=i;HEK293 Ca counter=i;HEK293 Ca cntr2=46.5*
SMILES,MrgX1 antagonist,MrgX1 allo act,RGS4 inh,MrgX1 ag,RGS4 act,RGS4 inh valid,M3R Ca ctr,RGS4 inh ctr2,others
Cc1c(-c2nc(N)nc(Nc3ccccc3F)n2)oc2ccccc12,i,16.5*,i,i,i,nt,i,i,MrgX1 allo conf=58.5%*;HEK293 Ca flux=i;HEK293 Ca counter=i;HEK293 Ca cntr2=i
FC(F)(F)c1cc(CCN2CCNC[C@H]2Cc2cccc3ccccc23)cc(C(F)(F)F)c1,i,i,5.13*,i,i,7.0%*,i,i,
CCC(=O)OCCNc1cc(Sc2nccn2C)c2nonc2c1[N+](=O)[O-],i,i,i,i,i,nt,i,i,
COc1ccnc(CSC(N)=Nc2ccc(F)cc2)c1,i,i,i,75.1*,i,nt,nt,nt,MrgX1 ag reconf=383.3%*;HEK293 Ca flux=i;HEK293 Ca counter=i;HEK293 Ca cntr2=75.4*
Cc1ccccc1OCC(=O)NNC(=S)NC(=O)c1ccco1,i,i,i,71*,i,nt,nt,nt,MrgX1 ag reconf=326.5%*;HEK293 Ca flux=i;HEK293 Ca counter=i;HEK293 Ca cntr2=62.5*
CCOC(=O)CSc1n[nH]c(NC(=O)CC)n1,i,i,i,i,i,nt,nt,nt,
CCOC(=O)C1=C(O)/C(=C\c2cccc(OC)c2)N=C1C,i,i,13.9*,31.8*,i,47.0%*,i,i,MrgX1 ag reconf=158.3%*;HEK293 Ca flux=i;HEK293 Ca counter=i;HEK293 Ca cntr2=i
COc1cccc(N=C2SC(CC(=O)Nc3ccccc3)C(=O)N2Cc2ccccn2)c1 (stereo not given),i,i,i,i,i,nt,nt,nt,

# Bioassay records (PubChem BioAssay)
